Measurements: ChEMBL document CHEMBL3875141, “2,4,5-Trisubstituted thiazole derivatives as HIV-1 NNRTIs effective on both wild-type and mutant HIV-1 reverse transcriptase: Optimization of the substitution of positions 4 and 5” (Eur J Med Chem, 2016)

Key:
[1] = system: Human immunodeficiency virus 1; experiment: Antiviral activity against wild-type HIV-1 NL4-3 harboring vesicular stomatitis virus glycoprotein infected in HEK293T cells pretreated with cells for 15 mins followed by viral infection measured after 48 hrs by luciferase reporter gene assay; format: functional, cell-based; conditions: Human immunodeficiency virus 1, NL4-3, HEK-293T
How it was run: (§1)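 VSV-G-pseudotyped HIV-1 (wild-type or RT mutant) produced by co-transfection of HEK293T cells (calcium phosphate), supernatant harvested 48 h, 0.22 µm filtered, normalised by p24 ELISA to 0.2 ng p24/mL.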

[2] = Cytotoxicity against HEK293T cells at 10 uM after 48 hrs by cell proliferation assay; format: toxicity, cell-based; conditions: human, hek-293t
How it was run: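 HEK 293T cells seeded at 1×10^4 cells/well, treated next day with serially diluted compounds and cultured 48 h; viability read with a cell proliferation assay kit per manufacturer's instructions. Footnote reports testing at a final concentration of 10 μM.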

[3] = system: Human immunodeficiency virus 1; experiment: Ratio of IC50 for HIV-1 NL4-3 harboring RT-K103N/Y181C double mutant infected in HEK293T cells co-expressing vesicular stomatitis virus glycoprotein to IC50 for wild-type HIV-1 NL4-3 infected in HEK293T cells co-expressing vesicular stomatitis virus glycoprotein; format: functional, HEK-293T
How it was run: (§2)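 Fold change: mean IC50 against each RT-mutant VSV-G-pseudotyped virus divided by IC50 against wild-type pseudovirus. Both values come from the same HEK293T assay: 0.2 ng p24/mL inoculum, compound added 15 min before infection, luciferase read-out at 48 h.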

[4] = system: Human immunodeficiency virus 1; experiment: Antiviral activity against HIV-1 NL4-3 harboring RT-K103N/Y188L double mutant infected in HEK293T cells coexpressing vesicular stomatitis virus glycoprotein pretreated with cells for 15 mins followed by viral infection measured after 48 hrs by luciferase reporter gene assay; format: functional, cell-based; conditions: hek-293t; how it was run: as §1
[5] = system: Human immunodeficiency virus 1; experiment: Ratio of IC50 for HIV-1 NL4-3 harboring RT-L100I/K103N double mutant infected in HEK293T cells co-expressing vesicular stomatitis virus glycoprotein to IC50 for wild-type HIV-1 NL4-3 infected in HEK293T cells co-expressing vesicular stomatitis virus glycoprotein; format: functional, HEK-293T; how it was run: as §2
[6] = system: Human immunodeficiency virus 1; experiment: Ratio of IC50 for HIV-1 NL4-3 harboring RT-K103N mutant infected in HEK293T cells co-expressing vesicular stomatitis virus glycoprotein to IC50 for wild-type HIV-1 NL4-3 infected in HEK293T cells co-expressing vesicular stomatitis virus glycoprotein; format: functional, HEK-293T
[7] = system: Human immunodeficiency virus 1; experiment: Ratio of IC50 for HIV-1 NL4-3 harboring RT-Y181C mutant infected in HEK293T cells co-expressing vesicular stomatitis virus glycoprotein to IC50 for wild-type HIV-1 NL4-3 infected in HEK293T cells co-expressing vesicular stomatitis virus glycoprotein; format: functional, HEK-293T; how it was run: as §2
[8] = system: Human immunodeficiency virus 1; experiment: Antiviral activity against HIV-1 NL4-3 harboring RT-K103N/Y181C double mutant infected in HEK293T cells coexpressing vesicular stomatitis virus glycoprotein pretreated with cells for 15 mins followed by viral infection measured after 48 hrs by luciferase reporter gene assay; format: functional, cell-based; conditions: hek-293t; how it was run: as §1
[9] = system: Human immunodeficiency virus 1; experiment: Antiviral activity against HIV-1 NL4-3 harboring RT-K103N/V108I double mutant infected in HEK293T cells coexpressing vesicular stomatitis virus glycoprotein pretreated with cells for 15 mins followed by viral infection measured after 48 hrs by luciferase reporter gene assay; format: functional, cell-based; conditions: hek-293t; how it was run: as §1
[10] = system: Human immunodeficiency virus 1; experiment: Ratio of IC50 for HIV-1 NL4-3 harboring RT-K103N/G190A double mutant infected in HEK293T cells co-expressing vesicular stomatitis virus glycoprotein to IC50 for wild-type HIV-1 NL4-3 infected in HEK293T cells co-expressing vesicular stomatitis virus glycoprotein; format: functional, HEK-293T; how it was run: as §2
[11] = system: Human immunodeficiency virus 1; experiment: Ratio of IC50 for HIV-1 NL4-3 harboring RT-K103N/V108I double mutant infected in HEK293T cells co-expressing vesicular stomatitis virus glycoprotein to IC50 for wild-type HIV-1 NL4-3 infected in HEK293T cells co-expressing vesicular stomatitis virus glycoprotein; format: functional, HEK-293T; how it was run: as §2
[12] = system: Human immunodeficiency virus 1; experiment: Antiviral activity against HIV-1 NL4-3 harboring RT-K103N/G190A double mutant infected in HEK293T cells coexpressing vesicular stomatitis virus glycoprotein pretreated with cells for 15 mins followed by viral infection measured after 48 hrs by luciferase reporter gene assay; format: functional, cell-based; conditions: hek-293t; how it was run: as §1
[13] = system: Human immunodeficiency virus 1; experiment: Antiviral activity against HIV-1 NL4-3 harboring RT-Y188L mutant infected in HEK293T cells coexpressing vesicular stomatitis virus glycoprotein pretreated with cells for 15 mins followed by viral infection measured after 48 hrs by luciferase reporter gene assay; format: functional, cell-based; conditions: hek-293t; how it was run: as §1
[14] = system: Human immunodeficiency virus 1; experiment: Antiviral activity against HIV-1 NL4-3 harboring RT-K103N/P225H double mutant infected in HEK293T cells coexpressing vesicular stomatitis virus glycoprotein pretreated with cells for 15 mins followed by viral infection measured after 48 hrs by luciferase reporter gene assay; format: functional, cell-based; conditions: hek-293t; how it was run: as §1
[15] = system: Human immunodeficiency virus 1; experiment: Ratio of IC50 for HIV-1 NL4-3 harboring RT-K103N/P225H double mutant infected in HEK293T cells co-expressing vesicular stomatitis virus glycoprotein to IC50 for wild-type HIV-1 NL4-3 infected in HEK293T cells co-expressing vesicular stomatitis virus glycoprotein; format: functional, HEK-293T; how it was run: as §2
[16] = system: Human immunodeficiency virus 1; experiment: Antiviral activity against HIV-1 NL4-3 harboring RT-Y181C mutant infected in HEK293T cells coexpressing vesicular stomatitis virus glycoprotein pretreated with cells for 15 mins followed by viral infection measured after 48 hrs by luciferase reporter gene assay; format: functional, cell-based; conditions: hek-293t; how it was run: as §1
[17] = system: Human immunodeficiency virus 1; experiment: Ratio of IC50 for HIV-1 NL4-3 harboring RT-Y188L mutant infected in HEK293T cells co-expressing vesicular stomatitis virus glycoprotein to IC50 for wild-type HIV-1 NL4-3 infected in HEK293T cells co-expressing vesicular stomatitis virus glycoprotein; format: functional, HEK-293T; how it was run: as §2
[18] = system: Human immunodeficiency virus 1; experiment: Antiviral activity against HIV-1 NL4-3 harboring RT-K103N mutant infected in HEK293T cells coexpressing vesicular stomatitis virus glycoprotein pretreated with cells for 15 mins followed by viral infection measured after 48 hrs by luciferase reporter gene assay; format: functional, cell-based; conditions: hek-293t; how it was run: as §1
[19] = system: Human immunodeficiency virus 1; experiment: Antiviral activity against HIV-1 NL4-3 harboring RT-L100I/K103N double mutant infected in HEK293T cells coexpressing vesicular stomatitis virus glycoprotein pretreated with cells for 15 mins followed by viral infection measured after 48 hrs by luciferase reporter gene assay; format: functional, cell-based; conditions: hek-293t; how it was run: as §1
[20] = system: Human immunodeficiency virus 1; experiment: Ratio of IC50 for HIV-1 NL4-3 harboring RT-K103N/Y188L double mutant infected in HEK293T cells co-expressing vesicular stomatitis virus glycoprotein to IC50 for wild-type HIV-1 NL4-3 infected in HEK293T cells co-expressing vesicular stomatitis virus glycoprotein; format: functional, HEK-293T; how it was run: as §2
[21] = Inhibition of wild-type HIV-1 reverse transcriptase RNA-dependent DNA polymerase activity assessed as reduction in digoxigenin-11-dUTP incorporation using poly(rA)/oligo(dT) as template/primer incubated for 1 hr; parameters: species or system Human immunodeficiency virus 1

SMILES | IC50 [1] [nM] | Activity [2] | Ratio IC50 [3] | IC50 [4] [µM] | Ratio IC50 [5] | Ratio IC50 [6] | Ratio IC50 [7] | IC50 [8] [µM] | IC50 [9] [nM] | Ratio IC50 [10] | Ratio IC50 [11] | IC50 [12] [nM] | IC50 [13] [µM] | IC50 [14] [µM] | Ratio IC50 [15] | IC50 [16] [nM] | Ratio IC50 [17] | IC50 [18] [nM] | IC50 [19] [µM] | Ratio IC50 [20] | also measured
Clc1ccc(-c2nc(NCc3ccc4c(c3)CCO4)sc2Cc2c(Cl)cccc2Cl)c(Cl)c1 | 71 | Non-Toxic | – | – | – | – | – | – | – | – | – | – | – | – | – | – | – | – | – | – | –
COc1ccccc1Cc1sc(NCc2ccc3c(c2)CCO3)nc1-c1ccc(F)cc1F | 44.7 to 45 | Non-Toxic | 10.1 | > 10 | 19.5 | 6.5 | 2.9 | 0.45 | 760 | 11 | 17 | 490 | > 10 | 1.05 | 23.5 | 130 | >223.7 | 290 | 0.87 | >223.7 | –
COc1cccc(Cc2sc(NCc3ccc4c(c3)CCO4)nc2-c2ccccc2)c1 | 136 | Non-Toxic | – | – | – | – | – | – | – | – | – | – | – | – | – | – | – | – | – | – | –
COc1ccccc1Cc1sc(NCc2ccc3c(c2)CCO3)nc1-c1ccccc1 | 72 | Non-Toxic | 132.8 | > 10 | 73.8 | 12.2 | 8.8 | 9.56 | 1530 | 8.1 | 21.3 | 580 | > 10 | 4.98 | 69.2 | 512 | >223.7 | 880 | 5.31 | >223.7 | –
COc1ccc(Cc2sc(NCc3ccc4c(c3)CCO4)nc2-c2ccccc2)cc1 | > 10000 | Non-Toxic | – | – | – | – | – | – | – | – | – | – | – | – | – | – | – | – | – | – | –
Clc1ccc(Cc2sc(NCc3ccc4c(c3)CCO4)nc2-c2ccccc2)cc1 | > 10000 | Non-Toxic | – | – | – | – | – | – | – | – | – | – | – | – | – | – | – | – | – | – | –
c1ccc(Cc2sc(NCc3ccc4c(c3)CCO4)nc2-c2ccccc2)cc1 | 239 | Non-Toxic | – | – | – | – | – | – | – | – | – | – | – | – | – | – | – | – | – | – | –
Clc1cccc(Cl)c1Cc1sc(NCc2ccc3c(c2)CCO3)nc1-c1ccccc1 | 61.8 to 62 | Non-Toxic | >161.8 | > 10 | 81.7 | 24.8 | 6.3 | > 10 | 3000 | 9.1 | 48.5 | 560 | > 10 | > 10 | >161.8 | 390 | >161.8 | 1530 | 5.05 | >161.8 | –
Fc1cc(F)cc(Cc2sc(NCc3ccc4c(c3)CCO4)nc2-c2ccccc2)c1 | 37 to 37.2 | Non-Toxic | >268.8 | > 10 | 31.5 | 37.9 | 149.5 | > 10 | 10400 | 53.8 | 279.6 | 2000 | > 10 | 5.03 | 135.2 | 5560 | >268.8 | 1410 | 1.17 | >268.8 | –
Fc1ccc(Cc2sc(NCc3ccc4c(c3)CCO4)nc2-c2ccccc2)cc1 | 5670 | Non-Toxic | – | – | – | – | – | – | – | – | – | – | – | – | – | – | – | – | – | – | –
O=C1Nc2ccc(Cl)cc2[C@@](C#CC2CC2)(C(F)(F)F)O1 [EFAVIRENZ] | 1.04 | – | – | 13.8 | – | – | – | 0.0587 | – | – | – | – | – | – | – | – | – | – | 2.49 | – | –
Cc1ccnc2c1NC(=O)c1cccnc1N2C1CC1 [NEVIRAPINE] | – | – | >322 | > 10 | 161 | 519 | 2152 | > 10 | – | >322 | 90 | > 10000 | > 10 | – | 177 | – | >322 | – | 5 | >322 | IC50 [21]: 2100 nM
